Test results as given in ChEMBL document CHEMBL2093137, “WHO-TDR NTD Screening”.
Values after ≈ are worked out from the molar mass of the structure shown.

Experiments:
[1] = WHO-TDR: Cytotoxicity; type: toxicity, cell-based; settings: human, MRC5 cells
[2] = test system: Plasmodium falciparum K1; assay: WHO-TDR: Malaria; type: functional, organism-based, Homo sapiens; settings: Erythrocyte
Outline: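 Following previously published standard procedures, with a reference drug serving as positive control, compounds were tested on the Plasmodium falciparum K1 strain inside human red blood cells. The 10,000-compound diverse set came from Life Chemicals after filtering for drug-likeness and reactive groups. Potency against the parasite appears as IC50.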

[3] = test system: Trypanosoma cruzi; assay: WHO-TDR: Chagas disease; type: functional, organism-based, Homo sapiens; settings: MRC5
Outline: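 Whole-organism screen of a 10,000-compound diverse library from Life Chemicals, filtered for drug-likeness and reactive groups, against intracellular amastigotes of Trypanosoma cruzi Tulahuen CL2 beta-galactosidase strain grown in MRC-5SV2 human lung fibroblast host cells. The assay followed previously published standard procedures, with a reference drug as positive control. Antiparasitic potency is reported as IC50.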

[4] = test system: Trypanosoma brucei brucei; assay: WHO-TDR: Human African Trypanosomiasis (HAT); type: functional, organism-based; settings: Squib-427
Outline: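 Bloodstream forms of the Trypanosoma brucei Squib 427 strain were tested in a whole-organism screen with a diverse library from Life Chemicals of 10,000 compounds. Before screening, the library was filtered for drug-likeness and for reactive groups. The assay used previously published standard procedures and included reference drugs as positive controls. Potency against the parasite is expressed as IC50.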

[5] = test system: Leishmania infantum; assay: WHO-TDR: Leishmaniasis; type: functional, organism-based, Mus musculus; settings: Macrophage
Outline: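 Following previously published standard procedures, a whole-organism screen was run on Leishmania infantum MHOM/MA(BE)/67 amastigotes within murine peritoneal macrophages, with a reference drug as positive control. The 10,000 compounds tested formed a diverse Life Chemicals library filtered for drug-likeness and reactive groups. Potency against the parasite is reported as IC50.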

[6] = test system: Schistosoma mansoni; assay: WHO-TDR: Schistosomiasis; type: functional; design: concentration or dose not given beside the values
Outline: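 Values are reported as percent inhibition and IC50. They come from a whole-organism screen of a 10,000-compound diverse Life Chemicals library against larval and/or adult worms of Schistosoma mansoni, Puerto Rican strain. The library had been filtered for drug-likeness and reactive groups.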

[7] = test system: Onchocerca ochengi; assay: (§1) WHO-TDR: Onchocerciasis; type: functional; design: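 at 12.5 µM on microfilariae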
Outline: (§2)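 Values are reported as percent inhibition and as IC50. They come from a whole-organism screen of a 10,000-compound diverse Life Chemicals library against microfilariae of Onchocerca ochengi or Onchocerca lienalis. The screen followed previously published standard procedures, with reference drugs as positive controls.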

[8] = test system: Onchocerca ochengi; assay: as §1; type: functional; design: concentration or dose not given beside the values; outline: as §2; remark: listed apart in the source

CC(C)CCN1C(=O)CCc2cc(NC(=O)COc3ccc(Cl)cc3)ccc21
IC50 [1]: > 12 µg/mL | IC50 [2]: 7.34 µg/mL (≈ 18.3 µM) | IC50 [3]: 3.45 µg/mL (≈ 8.61 µM) | IC50 [4]: 3.89 µg/mL (≈ 9.71 µM) | IC50 [5]: > 12 µg/mL | % Inhibition [6]: 0% | % Inhibition [7]: 100% | % Inhibition [8]: 0%

O=C(Nc1nc(CSCc2ccc(F)cc2)cs1)c1ccco1
IC50 [1]: > 10.5 µg/mL | IC50 [2]: > 10.5 µg/mL | IC50 [3]: > 10.5 µg/mL | IC50 [4]: > 10.5 µg/mL | IC50 [5]: > 10.5 µg/mL | % Inhibition [6]: 0% | % Inhibition [7]: 100% | % Inhibition [8]: 0%

O=C(c1ccco1)N1CCN(c2ccc(-c3cccs3)nn2)CC1
IC50 [1]: > 10.2 µg/mL | IC50 [2]: 5.12 µg/mL (≈ 15 µM) | IC50 [3]: > 10.2 µg/mL | IC50 [4]: > 10.2 µg/mL | IC50 [5]: > 10.2 µg/mL | % Inhibition [6]: 0% | % Inhibition [7]: 100% | % Inhibition [8]: 0%

O=C(Nc1onc2c1CCCC2)c1cccc(Oc2ccccc2)c1
IC50 [1]: > 10 µg/mL | IC50 [2]: 8.46 µg/mL (≈ 25.3 µM) | IC50 [3]: 4.23 µg/mL (≈ 12.7 µM) | IC50 [4]: 3.25 µg/mL (≈ 9.71 µM) | IC50 [5]: > 10 µg/mL | % Inhibition [6]: 0% | % Inhibition [7]: 100% | % Inhibition [8]: 0%

CN1CCCc2cc(C(CNC(=O)c3ccc4c(c3)OCO4)N3CCOCC3)ccc21 (centres undefined)
IC50 [1]: 11.2 µg/mL (≈ 26.3 µM) | IC50 [2]: > 12.7 µg/mL | IC50 [3]: 4.94 µg/mL (≈ 11.7 µM) | IC50 [4]: > 12.7 µg/mL | IC50 [5]: > 12.7 µg/mL | % Inhibition [6]: 0% | % Inhibition [7]: 100% | % Inhibition [8]: 0%

CC1CCCN(S(=O)(=O)c2ccc(C(=O)Nc3nnc(-c4ccno4)o3)cc2)C1 (centres undefined)
IC50 [1]: > 12.5 µg/mL | IC50 [2]: 5.03 µg/mL (≈ 12 µM) | IC50 [3]: > 12.5 µg/mL | IC50 [4]: > 12.5 µg/mL | IC50 [5]: > 12.5 µg/mL | % Inhibition [6]: 0% | % Inhibition [7]: 100% | % Inhibition [8]: 0%

O=C(CS(=O)(=O)c1ccc(F)cc1)Nc1onc2c1CCC2
IC50 [1]: > 9.73 µg/mL | IC50 [2]: 2.83 µg/mL (≈ 8.72 µM) | IC50 [3]: 1.71 µg/mL (≈ 5.28 µM) | IC50 [4]: 3.19 µg/mL (≈ 9.83 µM) | IC50 [5]: > 9.73 µg/mL | % Inhibition [6]: 0% | % Inhibition [7]: 100% | % Inhibition [8]: 0%

CN1CCCc2cc(C(CNC(=O)COc3ccc(Cl)cc3)N3CCCC3)ccc21 (centres undefined)
IC50 [1]: > 12.8 µg/mL | IC50 [2]: > 12.8 µg/mL | IC50 [3]: 4.46 µg/mL (≈ 10.4 µM) | IC50 [4]: 0.411 µg/mL (≈ 0.96 µM) | IC50 [5]: 4.16 µg/mL (≈ 9.71 µM) | % Inhibition [6]: 25% | % Inhibition [7]: 0% | % Inhibition [8]: 0%

O=C(CN1CCC(C(=O)Nc2ccc(Oc3ccccc3)cc2)CC1)Nc1ccc(F)cc1
IC50 [1]: > 13.4 µg/mL | IC50 [2]: > 13.4 µg/mL | IC50 [3]: > 13.4 µg/mL | IC50 [4]: > 13.4 µg/mL | IC50 [5]: 0.695 µg/mL (≈ 1.55 µM) | % Inhibition [6]: 0% | % Inhibition [7]: 0% | % Inhibition [8]: 0%

Cc1cc(C(=O)N(CCCN(C)C)c2nc3c(C)ccc(Cl)c3s2)no1
IC50 [1]: 5.07 µg/mL (≈ 12.9 µM) | IC50 [2]: 3.3 µg/mL (≈ 8.41 µM) | IC50 [3]: 4.14 µg/mL (≈ 10.5 µM) | IC50 [4]: 0.378 µg/mL (≈ 0.962 µM) | IC50 [5]: 4.17 µg/mL (≈ 10.6 µM) | % Inhibition [6]: 0% | % Inhibition [7]: 100% | % Inhibition [8]: 0%

COc1ccc2oc(-c3csc(NC(=O)c4cccc(OC)c4OC)n3)cc2c1
IC50 [1]: > 12.3 µg/mL | IC50 [2]: > 12.3 µg/mL | IC50 [3]: > 12.3 µg/mL | IC50 [4]: > 12.3 µg/mL | IC50 [5]: 0.638 µg/mL (≈ 1.55 µM) | % Inhibition [6]: 0% | % Inhibition [7]: 0% | % Inhibition [8]: 0%

O=C(Nc1nc2c(s1)CCCC2C(=O)NCCC1=CCCCC1)c1ccccc1 (centres undefined)
IC50 [1]: > 12.3 µg/mL | IC50 [2]: 2.13 µg/mL (≈ 5.19 µM) | IC50 [3]: 3.45 µg/mL (≈ 8.42 µM) | IC50 [4]: 2.56 µg/mL (≈ 6.26 µM) | IC50 [5]: > 12.3 µg/mL | % Inhibition [6]: 0% | % Inhibition [7]: 100% | % Inhibition [8]: 0%

O=C(Nc1nc(-c2ccncc2)cs1)C1CCCN(S(=O)(=O)c2ccc(Cl)s2)C1 (centres undefined)
IC50 [1]: > 14.1 µg/mL | IC50 [2]: 6.68 µg/mL (≈ 14.2 µM) | IC50 [3]: 0.243 µg/mL (≈ 0.518 µM) | IC50 [4]: 4.5 µg/mL (≈ 9.6 µM) | IC50 [5]: 4.55 µg/mL (≈ 9.71 µM) | % Inhibition [6]: 0% | % Inhibition [7]: 50% | % Inhibition [8]: 0%

Cc1cc(=O)[nH]c(-n2nc(C)cc2NC(=O)c2ccccc2C(F)(F)F)n1
IC50 [1]: 2.61 µg/mL (≈ 6.91 µM) | IC50 [2]: > 11.3 µg/mL | IC50 [3]: 0.409 µg/mL (≈ 1.08 µM) | IC50 [4]: > 11.3 µg/mL | IC50 [5]: > 11.3 µg/mL | % Inhibition [6]: 0% | % Inhibition [7]: 0% | % Inhibition [8]: 0%

CCc1cc(=O)[nH]c(-n2nc(C)cc2NC(=O)Cc2cccs2)n1
IC50 [1]: 0.293 µg/mL (≈ 0.853 µM) | IC50 [2]: 0.493 µg/mL (≈ 1.44 µM) | IC50 [3]: 0.276 µg/mL (≈ 0.804 µM) | IC50 [4]: 0.338 µg/mL (≈ 0.983 µM) | IC50 [5]: > 10.3 µg/mL | % Inhibition [6]: 0% | % Inhibition [7]: 100% | % Inhibition [8]: 0%

O=C(NC1CCCC1)c1csc(NC(=O)c2cccs2)n1
IC50 [1]: > 9.64 µg/mL | IC50 [2]: > 9.64 µg/mL | IC50 [3]: > 9.64 µg/mL | IC50 [4]: > 9.64 µg/mL | IC50 [5]: > 9.64 µg/mL | % Inhibition [6]: 0% | % Inhibition [7]: 100% | % Inhibition [8]: 0%

O=C(CC1CCCCN1S(=O)(=O)c1ccc(Cl)cc1)Nc1ccc2c(c1)OCO2 (centres undefined)
IC50 [1]: > 13.1 µg/mL | IC50 [2]: > 13.1 µg/mL | IC50 [3]: 0.789 µg/mL (≈ 1.81 µM) | IC50 [4]: 4.24 µg/mL (≈ 9.71 µM) | IC50 [5]: > 13.1 µg/mL | % Inhibition [6]: 0% | % Inhibition [7]: 0% | % Inhibition [8]: 0%

CCOc1ccc(N2CC(CNS(=O)(=O)c3cccc(C(F)(F)F)c3)CC2=O)cc1 (centres undefined)
IC50 [1]: > 13.3 µg/mL | IC50 [2]: > 13.3 µg/mL | IC50 [3]: > 13.3 µg/mL | IC50 [4]: > 13.3 µg/mL | IC50 [5]: > 13.3 µg/mL | % Inhibition [6]: 0% | % Inhibition [7]: 100% | % Inhibition [8]: 0%

COc1ccccc1OCC(=O)Nc1nc(CSCc2ccc(F)cc2)cs1
IC50 [1]: > 12.6 µg/mL | IC50 [2]: > 12.6 µg/mL | IC50 [3]: > 12.6 µg/mL | IC50 [4]: > 12.6 µg/mL | IC50 [5]: > 12.6 µg/mL | % Inhibition [6]: 0% | % Inhibition [7]: 100% | % Inhibition [8]: 0%

CC1CCN(C(C)CNC(=O)Nc2cccc(Cl)c2)CC1 (centres undefined)
IC50 [1]: > 9.29 µg/mL | IC50 [2]: 1.01 µg/mL (≈ 3.26 µM) | IC50 [3]: > 9.29 µg/mL | IC50 [4]: 0.301 µg/mL (≈ 0.971 µM) | IC50 [5]: 4.81 µg/mL (≈ 15.5 µM) | % Inhibition [6]: 0% | % Inhibition [7]: 50% | % Inhibition [8]: 0%

O=C(CC1CCCCN1S(=O)(=O)c1ccc(Cl)cc1)NCCC1=CCCCC1 (centres undefined)
IC50 [1]: 12.7 µg/mL (≈ 30 µM) | IC50 [2]: > 12.7 µg/mL | IC50 [3]: 0.517 µg/mL (≈ 1.22 µM) | IC50 [4]: 4.23 µg/mL (≈ 9.95 µM) | IC50 [5]: 6.6 µg/mL (≈ 15.5 µM) | % Inhibition [6]: 0% | % Inhibition [7]: 0% | % Inhibition [8]: 0%

CC(CNC(=O)Nc1ccc(Oc2ccccc2)cc1)N1CCCCC1 (centres undefined)
IC50 [1]: > 10.6 µg/mL | IC50 [2]: 0.754 µg/mL (≈ 2.13 µM) | IC50 [3]: 3.98 µg/mL (≈ 11.3 µM) | IC50 [4]: 0.319 µg/mL (≈ 0.902 µM) | IC50 [5]: 3.43 µg/mL (≈ 9.71 µM) | % Inhibition [6]: 0% | % Inhibition [7]: 100% | % Inhibition [8]: 75%

CCCN1C(=O)C(C)(C)COc2cc(NS(=O)(=O)c3c(C)c(C)cc(C)c3C)ccc21
IC50 [1]: > 13.3 µg/mL | IC50 [2]: > 13.3 µg/mL | IC50 [3]: 3.55 µg/mL (≈ 7.99 µM) | IC50 [4]: 4.27 µg/mL (≈ 9.6 µM) | IC50 [5]: > 13.3 µg/mL | % Inhibition [6]: 0% | % Inhibition [7]: 100% | % Inhibition [8]: 0%
